Data: ChEMBL document CHEMBL1649213, “The arabinosyltransferase EmbC is inhibited by ethambutol in Mycobacterium tuberculosis” (2009)
Converted amounts (≈) assume the structure as drawn.

Key:
Type in all cases: functional
[1] = tested on: Mycobacterium tuberculosis; assay: Antimicrobial activity against Mycobacterium tuberculosis expressing EmbC D249G mutant gene after 48 hrs by agar proportion method
Summary of the method: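 Agar proportion method: 10^4 CFU plated on 7H10-OADC with EMB or drug-free, and colonies counted after 4 weeks. MIC99 is the lowest concentration at which <1% of cells formed colonies.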

[2] = tested on: Mycobacterium tuberculosis; assay: Antimicrobial activity against Mycobacterium tuberculosis harboring Mycobacterium smegmatis embB M292I mutant gene after 48 hrs by agar proportion method
[3] = tested on: Mycobacterium tuberculosis; assay: Antimicrobial activity against Mycobacterium tuberculosis harboring Mycobacterium smegmatis embB M292V mutant gene after 48 hrs by agar proportion method
[4] = tested on: Mycobacterium tuberculosis; assay: Antimicrobial activity against Mycobacterium tuberculosis expressing EmbC M300L mutant gene after 48 hrs
Summary of the method: (§1)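 Spot test: 20 µl exponential-phase culture spotted on 7H10 agar plus 10% OADC with EMB 0 to 128 µg/ml. Incubated at 37°C for 10 to 30 days, and growth scored against the drug-free lawn. MIC taken as the highest EMB concentration allowing growth.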

[5] = tested on: Mycobacterium tuberculosis; assay: Antimicrobial activity against Mycobacterium tuberculosis expressing EmbC M300I mutant gene after 48 hrs by agar proportion method
[6] = tested on: Mycobacterium tuberculosis; assay: Antimicrobial activity against Mycobacterium tuberculosis expressing EmbC M300L mutant gene after 48 hrs by agar proportion method
[7] = tested on: Mycobacterium tuberculosis; assay: Antimicrobial activity against Mycobacterium tuberculosis expressing EmbC D249G mutant gene after 48 hrs; summary of the method: as §1
[8] = tested on: Mycobacterium tuberculosis; assay: Antimicrobial activity against Mycobacterium tuberculosis expressing EmbC M300I mutant gene after 48 hrs; summary of the method: as §1
[9] = tested on: Mycobacterium tuberculosis; assay: Antimicrobial activity against Mycobacterium tuberculosis harboring Mycobacterium smegmatis embB gene after 48 hrs by agar proportion method
[10] = tested on: Mycobacterium tuberculosis; assay: Antimicrobial activity against Mycobacterium tuberculosis expressing EmbC M300V mutant gene after 48 hrs; summary of the method: as §1
[11] = tested on: Mycobacterium tuberculosis; assay: Antimicrobial activity against Mycobacterium tuberculosis expressing EmbC T270I mutant gene after 48 hrs; summary of the method: as §1
[12] = tested on: Mycobacterium tuberculosis; assay: Antimicrobial activity against Mycobacterium tuberculosis embA V280M gene after 48 hrs by agar proportion method
[13] = tested on: Mycobacterium tuberculosis; assay: Antimicrobial activity against Mycobacterium tuberculosis harboring Mycobacterium smegmatis embB M292L mutant gene after 48 hrs by agar proportion method
[14] = tested on: Mycobacterium tuberculosis; assay: Antimicrobial activity against Mycobacterium tuberculosis expressing EmbC M300V mutant gene after 48 hrs by agar proportion method
[15] = tested on: Mycobacterium tuberculosis; assay: Antimicrobial activity against Mycobacterium tuberculosis expressing EmbC T270I mutant gene after 48 hrs by agar proportion method
[16] = tested on: Mycobacterium tuberculosis; assay: Ratio of MIC for Mycobacterium tuberculosis expressing wild type EmbC gene to MIC for Mycobacterium tuberculosis expressing EmbC D249G mutant gene

SMILES: CC[C@@H](CO)NCCN[C@@H](CC)CO [ETHAMBUTOL]
- MIC90 [1]: <0.5 µg/mL
- MIC [2]: 3 µg/mL (≈ 14.7 µM)
- MIC [3]: 3 µg/mL (≈ 14.7 µM)
- MIC [4]: 0.5 µg/mL (≈ 2.45 µM)
- MIC90 [5]: 1 µg/mL (≈ 4.89 µM)
- MIC90 [6]: 0.5 µg/mL (≈ 2.45 µM)
- MIC [7]: 0.5 µg/mL (≈ 2.45 µM)
- MIC [8]: <3 µg/mL
- MIC [9]: 8 µg/mL (≈ 39.2 µM)
- MIC [10]: 0.5 µg/mL (≈ 2.45 µM)
- MIC [11]: 4 µg/mL (≈ 19.6 µM)
- MIC [12]: 4 µg/mL (≈ 19.6 µM)
- MIC [13]: 8 µg/mL (≈ 39.2 µM)
- MIC90 [14]: <0.5 µg/mL
- MIC90 [15]: 1 µg/mL (≈ 4.89 µM)
- Ratio [16]: 6
